Assay results published in ChEMBL document CHEMBL3098043, “New insights into molecular recognition of 1,1-bisphosphonic acids by farnesyl diphosphate synthase” (Bioorg Med Chem, 2014).

Assays:
Trypanosoma cruzi [1] = experiment: Antimicrobial activity against Trypanosoma cruzi; type: functional; settings: read-out: ED50 (the source's name)
[2] = Cytotoxicity against hTerT cells; type: cell-based; settings: human
Procedure, shortened: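 Toxicity toward hTerT host cells was judged by visual inspection during the tachyzoite growth assay. Cells were in DMEM-HG with 1% FBS at 37 °C, 5% CO2.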

Toxoplasma gondii [3] = experiment: Antimicrobial activity against Toxoplasma gondii tachyzoites expressing red fluorescence protein infected in hTerT cells measured daily by fluorescence assay; type: functional; settings: read-out: ED50 (the source's name)
Procedure, shortened: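 Tachyzoites expressing red fluorescent protein, maintained in hTerT cells in DMEM-HG with 1% FBS, 2 mM glutamine, 1 mM pyruvate, 37 °C, 5% CO2. Confluent hTerT monolayers infected with 10^4 filtered, needle-passed tachyzoites/well. Drugs serially diluted in the same medium. Fluorescence read daily from the bottom (ex 510, em 540 nm).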

Vero [4] = experiment: Cytotoxicity against african green monkey Vero cells at 25 uM; type: cell-based; settings: chlorocebus sabaeus
Procedure, shortened: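 Host-cell toxicity toward irradiated, T. cruzi-infected Vero cells was judged by visual inspection during the amastigote assay. Drugs went up to 25 μM in RPMI with 10% FBS at 35 °C, 7% CO2, over 3 days.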

Trypanosoma cruzi [5] = experiment: Antimicrobial activity against Trypanosoma cruzi CL amastigotes infected in african green monkey Vero cells measured on day 3 by fluorescence assay; type: functional; settings: 72 h, read-out: ED50 (the source's name)
Procedure, shortened: (§1)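 Vero cells were gamma-irradiated (2,000 Rads), seeded at 3.4×10^4/well in RPMI with 10% FBS, and incubated overnight at 35 °C, 7% CO2. […] Compounds were given in serial dilutions (1.56–25 μM), each in quadruplicate, with benznidazole (0.39–6.25 μM) as reference. Fluorescence was read on day 3 post-infection, and IC50 was obtained by non-linear regression.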

[6] = […]; design: species or system Trypanosoma cruzi
Trypanosoma cruzi [7] = experiment: Antimicrobial activity against Trypanosoma cruzi amastigotes; type: functional; settings: read-out: ED50 (the source's name); procedure, shortened: as §1
Trypanosoma cruzi [8] = experiment: Ratio of compound activity to WC-9 activity for Trypanosoma cruzi amastigotes; type: functional
[9] = target: T1, Farnesyl diphosphate synthase (Toxoplasma gondii, UniProt Q197X6); experiment: Inhibition of Toxoplasma gondii FPPS
T1 sequence (Q197X6 whole entry): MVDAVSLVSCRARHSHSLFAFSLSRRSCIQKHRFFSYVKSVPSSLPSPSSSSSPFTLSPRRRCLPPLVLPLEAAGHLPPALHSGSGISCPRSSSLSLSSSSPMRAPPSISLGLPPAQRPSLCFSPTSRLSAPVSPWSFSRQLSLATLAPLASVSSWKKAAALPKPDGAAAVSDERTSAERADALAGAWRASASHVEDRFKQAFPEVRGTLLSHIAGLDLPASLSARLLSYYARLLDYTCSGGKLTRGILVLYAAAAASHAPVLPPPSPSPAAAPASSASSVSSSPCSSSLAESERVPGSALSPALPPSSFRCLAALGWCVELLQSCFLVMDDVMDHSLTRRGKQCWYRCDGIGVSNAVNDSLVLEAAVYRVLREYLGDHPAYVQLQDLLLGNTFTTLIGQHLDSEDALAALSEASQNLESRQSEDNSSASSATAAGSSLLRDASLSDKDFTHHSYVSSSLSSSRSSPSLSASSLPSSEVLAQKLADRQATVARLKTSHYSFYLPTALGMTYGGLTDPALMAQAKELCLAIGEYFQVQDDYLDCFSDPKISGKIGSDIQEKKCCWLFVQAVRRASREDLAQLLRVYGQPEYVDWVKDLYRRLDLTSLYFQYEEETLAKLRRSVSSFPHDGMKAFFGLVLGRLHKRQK

Vero [10] = experiment: Cytotoxicity against african green monkey Vero cells at 10 uM; type: cell-based; settings: chlorocebus sabaeus
Trypanosoma cruzi [11] = experiment: Antimicrobial activity against Trypanosoma cruzi CL amastigotes infected in african green monkey Vero cells at 10 uM measured on day 3 by fluorescence assay; type: functional; settings: 72 h
Procedure, shortened: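 Vero host cells, gamma-irradiated (2,000 Rads), seeded at 3.4×10^4/well in RPMI with 10% FBS and incubated overnight at 35 °C, 7% CO2. […] Compounds were added in RPMI, in quadruplicate, with no-parasite background and no-drug controls. Fluorescence was read at day 3 post-infection.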

Toxoplasma gondii [12] = experiment: Antimicrobial activity against Toxoplasma gondii tachyzoites expressing red fluorescence protein infected in hTerT cells at 10 uM measured daily by fluorescence assay; type: functional

| SMILES | Activity [2] | EC50 (Toxoplasma gondii [3]) [µM] | Activity (Vero [4]) | EC50 (Trypanosoma cruzi [5]) [µM] | IC50 [6] [µM] | IC50 [9] [µM] | further results |
| --- | --- | --- | --- | --- | --- | --- | --- |
| CCCCCCCCCCCCNCC(P(=O)(O)O)P(=O)(O)O |  |  |  |  |  |  | EC50 (Trypanosoma cruzi [1]): 0.67 µM |
| CCCCCCCNCC(O)(P(=O)(O)O)P(=O)(O)O | Non-toxic | ≥ 10 | Non-toxic | > 20 | > 10 |  |  |
| CCCCCCNCC(P(=O)(O)O)P(=O)(O)O |  |  |  |  |  |  | EC50 (Trypanosoma cruzi [7]): 0.84 µM; Ratio (Trypanosoma cruzi [8]): 15 |
| CCCCCCCCC(F)(P(=O)(O)O)P(=O)(O)O |  |  |  |  |  | 0.035 |  |
| CCCCCCCCCC(F)(P(=O)(O)O)P(=O)(O)O |  |  |  |  |  | 0.06 |  |
| CCCCCNCC(O)(P(=O)(O)O)P(=O)(O)O | Non-toxic | > 10 | Non-toxic | > 20 | > 10 | 0.067 |  |
| CCCCCCNCC(O)(P(=O)(O)O)P(=O)(O)O | Non-toxic | 4.68 | Non-toxic | > 20 | > 10 | 0.051 |  |
| CCCCCCCCNCC(O)(P(=O)(O)O)P(=O)(O)O | Non-toxic | 2 | Non-toxic |  | > 10 | 0.039 | Activity (Vero [10]): Toxic; inhibition at 10 µM (Trypanosoma cruzi [11]): 46% |
| CCCCCCCCCCNCC(O)(P(=O)(O)O)P(=O)(O)O | Non-toxic |  | Non-toxic |  | > 10 | 0.125 | inhibition at 10 µM (Toxoplasma gondii [12]): 14.9%; inhibition at 10 µM (Trypanosoma cruzi [11]): 42% |
| O=C(Cn1ccnc1[N+](=O)[O-])NCc1ccccc1 [BENZNIDAZOLE] |  |  |  | 1.44 |  |  | EC50 (Trypanosoma cruzi [1]): 2.77 µM |
| O=P(O)(O)C(O)(Cc1cccnc1)P(=O)(O)O [RISEDRONIC ACID] |  | 2.4 |  |  |  |  |  |
